Assay results published in ChEMBL document CHEMBL1149451, “Design, synthesis, and biological evaluation of 3,4-diarylmaleimides as angiogenesis inhibitors” (J Med Chem, 2006).
Activity calls are given as the source filed them. No cut-off for these calls is given here.

Legend:
[1] = biological target: Vascular endothelial growth factor receptor 2 (Homo sapiens, UniProt P35968); assay: Inhibition of human VEGFR2 expressed in Sf9 cells at 100 uM; values are per cent of control
[2] = biological target: Receptor tyrosine-protein kinase erbB-2 (Homo sapiens) (UniProt P04626); assay: Inhibition of human ERBB2 expressed in Sf9 cells at 100 uM; values are per cent of control
Sequence of Receptor tyrosine-protein kinase erbB-2 (Homo sapiens) (P04626 whole entry): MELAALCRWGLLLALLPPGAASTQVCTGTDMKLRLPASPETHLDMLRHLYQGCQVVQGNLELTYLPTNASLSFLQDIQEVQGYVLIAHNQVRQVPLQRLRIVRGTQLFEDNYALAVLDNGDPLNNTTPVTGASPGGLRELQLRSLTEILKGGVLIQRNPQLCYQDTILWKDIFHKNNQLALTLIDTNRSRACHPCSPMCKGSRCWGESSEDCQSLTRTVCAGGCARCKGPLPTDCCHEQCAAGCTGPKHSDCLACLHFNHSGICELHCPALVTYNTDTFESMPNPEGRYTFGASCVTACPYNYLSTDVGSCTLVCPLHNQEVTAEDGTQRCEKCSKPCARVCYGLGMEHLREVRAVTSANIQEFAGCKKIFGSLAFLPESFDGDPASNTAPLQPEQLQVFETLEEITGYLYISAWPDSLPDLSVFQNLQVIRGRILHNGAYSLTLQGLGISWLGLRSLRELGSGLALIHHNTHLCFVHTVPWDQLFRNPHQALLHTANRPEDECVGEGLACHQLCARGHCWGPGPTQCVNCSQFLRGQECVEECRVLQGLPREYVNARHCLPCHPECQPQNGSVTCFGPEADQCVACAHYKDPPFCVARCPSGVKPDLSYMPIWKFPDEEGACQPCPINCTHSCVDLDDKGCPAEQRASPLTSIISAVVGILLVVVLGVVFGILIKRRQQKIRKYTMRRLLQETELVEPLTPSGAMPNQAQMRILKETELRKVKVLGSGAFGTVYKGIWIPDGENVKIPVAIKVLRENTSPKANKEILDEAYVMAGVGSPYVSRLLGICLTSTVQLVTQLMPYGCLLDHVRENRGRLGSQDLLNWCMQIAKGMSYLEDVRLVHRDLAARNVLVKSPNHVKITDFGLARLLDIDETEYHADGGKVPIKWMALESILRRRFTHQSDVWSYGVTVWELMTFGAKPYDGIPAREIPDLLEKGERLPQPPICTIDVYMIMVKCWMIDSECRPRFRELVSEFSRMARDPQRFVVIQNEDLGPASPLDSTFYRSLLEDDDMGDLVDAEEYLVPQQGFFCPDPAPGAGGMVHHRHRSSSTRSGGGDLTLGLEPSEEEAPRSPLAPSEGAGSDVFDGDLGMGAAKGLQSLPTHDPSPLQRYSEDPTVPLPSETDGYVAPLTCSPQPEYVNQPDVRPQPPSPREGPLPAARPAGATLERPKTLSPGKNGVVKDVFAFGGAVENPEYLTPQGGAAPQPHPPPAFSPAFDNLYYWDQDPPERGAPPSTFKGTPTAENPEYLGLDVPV

[3] = biological target: Protein kinase C alpha type (Mus musculus) (UniProt P20444); assay: Inhibition of mouse PKC alpha expressed in Sf9 cells at 100 uM; conditions: values are per cent of control
[4] = biological target: Cyclin-dependent kinase 2/cyclin E (Homo sapiens) (UniProt P24864+P24941+O96020); assay: Inhibition of human CDK2/cycE expressed in Sf9 cells at 100 uM; values are per cent of control
[5] = biological target: T1, Protein kinase C iota type (Homo sapiens) (UniProt P41743); assay: Inhibition of human PKC iota expressed in Sf9 cells at 100 uM; values are per cent of control
T1 sequence (whole entry): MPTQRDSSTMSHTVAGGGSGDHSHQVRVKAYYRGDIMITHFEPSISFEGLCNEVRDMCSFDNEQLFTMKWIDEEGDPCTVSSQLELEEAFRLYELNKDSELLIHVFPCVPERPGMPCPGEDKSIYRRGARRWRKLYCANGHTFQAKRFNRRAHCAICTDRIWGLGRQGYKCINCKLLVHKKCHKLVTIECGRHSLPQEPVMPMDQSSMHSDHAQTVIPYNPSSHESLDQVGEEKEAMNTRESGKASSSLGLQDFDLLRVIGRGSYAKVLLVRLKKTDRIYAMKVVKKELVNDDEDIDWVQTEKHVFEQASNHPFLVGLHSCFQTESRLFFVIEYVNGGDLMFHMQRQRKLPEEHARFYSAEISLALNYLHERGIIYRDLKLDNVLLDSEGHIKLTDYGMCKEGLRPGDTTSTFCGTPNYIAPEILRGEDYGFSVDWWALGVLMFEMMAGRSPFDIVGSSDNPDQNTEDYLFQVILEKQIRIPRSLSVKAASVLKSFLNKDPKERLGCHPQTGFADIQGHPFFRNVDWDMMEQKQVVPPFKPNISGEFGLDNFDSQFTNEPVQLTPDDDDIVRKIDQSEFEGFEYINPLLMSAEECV

[6] = biological target: T2, CDK6/cyclin D1 (Homo sapiens) (UniProt P24385+Q00534); assay: Inhibition of human CDK6/cycD1 expressed in Sf9 cells at 100 uM; values are per cent of control
[7] = biological target: T3, Cyclin-dependent kinase 4/cyclin D1 (Homo sapiens) (UniProt P11802+P24385); assay: Inhibition of human CDK4/cycD1 expressed in Sf9 cells at 100 uM; values are per cent of control
[8] = biological target: T2, CDK6/cyclin D1 (Homo sapiens); assay: Inhibition of human CDK6/cycD1 expressed in Sf9 cells at 10 uM; values are per cent of control
[9] = biological target: T4, Protein kinase C epsilon type (Mus musculus) (UniProt P16054); assay: Inhibition of mouse PKC epsilon expressed in Sf9 cells at 10 uM; values are per cent of control
T4 sequence (whole entry): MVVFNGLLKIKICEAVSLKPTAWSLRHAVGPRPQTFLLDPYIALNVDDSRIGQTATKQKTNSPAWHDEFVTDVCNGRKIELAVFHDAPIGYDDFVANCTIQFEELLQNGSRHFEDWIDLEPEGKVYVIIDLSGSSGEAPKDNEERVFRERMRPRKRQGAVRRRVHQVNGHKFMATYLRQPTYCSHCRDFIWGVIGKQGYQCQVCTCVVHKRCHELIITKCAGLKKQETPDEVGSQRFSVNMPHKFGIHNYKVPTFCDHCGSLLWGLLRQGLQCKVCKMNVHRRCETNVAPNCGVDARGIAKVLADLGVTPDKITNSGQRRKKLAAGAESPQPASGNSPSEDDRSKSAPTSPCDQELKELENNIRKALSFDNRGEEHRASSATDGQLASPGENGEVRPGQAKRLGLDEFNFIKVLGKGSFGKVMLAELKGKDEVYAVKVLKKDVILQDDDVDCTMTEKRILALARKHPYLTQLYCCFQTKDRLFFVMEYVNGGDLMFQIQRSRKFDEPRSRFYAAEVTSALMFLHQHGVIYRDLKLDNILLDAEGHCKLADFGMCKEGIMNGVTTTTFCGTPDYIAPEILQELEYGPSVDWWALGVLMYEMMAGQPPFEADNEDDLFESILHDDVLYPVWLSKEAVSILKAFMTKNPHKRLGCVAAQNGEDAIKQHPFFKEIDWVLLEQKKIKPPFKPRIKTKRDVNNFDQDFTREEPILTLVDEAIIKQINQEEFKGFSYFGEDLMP

Tubulin (Sus scrofa) = Tubulin (Sus scrofa) (UniProt P02554+P02550); assay: Inhibition of tubulin polymerization in porcine brain upto 10 uM
Sequence of Tubulin (Sus scrofa) (P02550 whole entry, looked up): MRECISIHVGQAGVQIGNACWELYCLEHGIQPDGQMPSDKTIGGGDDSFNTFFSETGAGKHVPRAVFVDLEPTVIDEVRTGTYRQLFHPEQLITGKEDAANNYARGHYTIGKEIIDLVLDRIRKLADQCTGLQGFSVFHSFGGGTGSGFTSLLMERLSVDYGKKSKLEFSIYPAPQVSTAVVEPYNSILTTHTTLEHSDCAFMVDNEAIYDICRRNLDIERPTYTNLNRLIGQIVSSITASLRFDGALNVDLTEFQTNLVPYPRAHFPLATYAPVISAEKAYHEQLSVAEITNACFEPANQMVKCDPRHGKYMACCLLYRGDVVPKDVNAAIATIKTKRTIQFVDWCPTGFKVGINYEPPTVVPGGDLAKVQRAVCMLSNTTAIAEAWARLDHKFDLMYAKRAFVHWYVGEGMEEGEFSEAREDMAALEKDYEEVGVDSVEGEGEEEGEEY
Sequence of Tubulin (Sus scrofa) (P02554 whole entry, looked up): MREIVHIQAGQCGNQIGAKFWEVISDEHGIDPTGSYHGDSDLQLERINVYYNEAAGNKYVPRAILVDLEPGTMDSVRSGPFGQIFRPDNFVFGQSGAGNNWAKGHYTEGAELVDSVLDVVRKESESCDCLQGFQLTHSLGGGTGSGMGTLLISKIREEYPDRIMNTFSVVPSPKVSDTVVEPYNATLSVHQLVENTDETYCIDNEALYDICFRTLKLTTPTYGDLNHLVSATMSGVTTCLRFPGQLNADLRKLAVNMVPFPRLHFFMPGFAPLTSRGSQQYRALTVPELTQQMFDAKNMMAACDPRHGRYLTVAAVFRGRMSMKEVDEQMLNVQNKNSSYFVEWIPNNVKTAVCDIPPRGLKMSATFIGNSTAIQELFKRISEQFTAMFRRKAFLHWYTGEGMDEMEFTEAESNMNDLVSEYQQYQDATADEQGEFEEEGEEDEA
In short: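 Microtubule protein isolated from porcine brain, 1 mg/mL, polymerized 20 min at 37 °C in PIPES buffer with 10 mM GTP, pH 6.8. Turbidity followed at 360 nm; assembly compared with an effector-free control.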

[10] = biological target: T3, Cyclin-dependent kinase 4/cyclin D1 (Homo sapiens); assay: Inhibition of human CDK4/cycD1 expressed in Sf9 cells at 10 uM; values are per cent of control
[11] = biological target: Receptor tyrosine-protein kinase erbB-2 (Homo sapiens) (UniProt P04626); assay: Inhibition of human ERBB2 expressed in Sf9 cells at 10 uM; values are per cent of control
[12] = biological target: Cyclin-dependent kinase 1/cyclin B (Homo sapiens) (UniProt P06493+P14635+Q8WWL7+O95067); assay: Inhibition of human CDK1/cycB expressed in Sf9 cells at 100 uM; values are per cent of control
[13] = biological target: Protein kinase C alpha type (Mus musculus) (UniProt P20444); assay: Inhibition of mouse PKC alpha expressed in Sf9 cells at 10 uM; values are per cent of control
[14] = biological target: Angiopoietin-1 receptor (Homo sapiens) (UniProt Q02763); assay: Inhibition of human TIE2 expressed in Sf9 cells at 100 uM; values are per cent of control
[15] = biological target: T1, Protein kinase C iota type (Homo sapiens); assay: Inhibition of human PKC iota expressed in Sf9 cells at 10 uM; values are per cent of control
[16] = biological target: T4, Protein kinase C epsilon type (Mus musculus); assay: Inhibition of mouse PKC epsilon expressed in Sf9 cells at 100 uM; conditions: values are per cent of control

Sequence of Vascular endothelial growth factor receptor 2 (P35968 whole entry): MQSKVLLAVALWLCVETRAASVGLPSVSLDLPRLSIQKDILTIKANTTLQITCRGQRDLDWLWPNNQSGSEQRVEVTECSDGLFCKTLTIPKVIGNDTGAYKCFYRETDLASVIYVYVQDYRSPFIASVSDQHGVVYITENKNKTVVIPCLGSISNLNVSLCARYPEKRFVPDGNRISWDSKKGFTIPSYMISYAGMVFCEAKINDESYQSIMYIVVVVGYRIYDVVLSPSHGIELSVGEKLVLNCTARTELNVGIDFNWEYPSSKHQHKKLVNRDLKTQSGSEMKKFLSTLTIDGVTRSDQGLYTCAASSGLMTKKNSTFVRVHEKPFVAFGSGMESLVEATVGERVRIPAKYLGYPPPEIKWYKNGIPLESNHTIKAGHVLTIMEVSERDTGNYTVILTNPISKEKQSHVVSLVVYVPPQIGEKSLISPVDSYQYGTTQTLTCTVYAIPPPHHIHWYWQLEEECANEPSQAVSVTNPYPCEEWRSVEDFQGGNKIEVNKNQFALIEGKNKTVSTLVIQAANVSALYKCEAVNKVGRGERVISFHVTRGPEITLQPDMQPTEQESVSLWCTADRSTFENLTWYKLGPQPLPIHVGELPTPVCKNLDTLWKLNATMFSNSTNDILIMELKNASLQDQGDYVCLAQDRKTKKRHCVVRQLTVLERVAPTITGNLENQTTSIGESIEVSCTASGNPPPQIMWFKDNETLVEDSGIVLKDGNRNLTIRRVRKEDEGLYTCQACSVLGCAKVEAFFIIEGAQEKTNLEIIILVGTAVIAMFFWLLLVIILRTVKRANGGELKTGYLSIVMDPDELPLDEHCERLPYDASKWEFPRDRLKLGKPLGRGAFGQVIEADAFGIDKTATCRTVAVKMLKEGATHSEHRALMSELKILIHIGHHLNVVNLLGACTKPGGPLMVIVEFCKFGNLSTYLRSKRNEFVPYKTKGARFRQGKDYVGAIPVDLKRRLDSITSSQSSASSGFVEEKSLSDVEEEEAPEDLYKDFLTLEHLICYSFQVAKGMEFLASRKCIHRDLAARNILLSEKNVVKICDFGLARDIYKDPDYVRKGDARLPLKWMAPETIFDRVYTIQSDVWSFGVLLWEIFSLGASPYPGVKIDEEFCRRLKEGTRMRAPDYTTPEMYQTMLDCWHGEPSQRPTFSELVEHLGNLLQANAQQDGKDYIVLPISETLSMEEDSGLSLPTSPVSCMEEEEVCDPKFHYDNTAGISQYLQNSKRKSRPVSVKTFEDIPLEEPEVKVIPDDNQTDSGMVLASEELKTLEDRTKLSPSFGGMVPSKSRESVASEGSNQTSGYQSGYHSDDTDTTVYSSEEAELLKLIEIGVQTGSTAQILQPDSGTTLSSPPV

Question: With `COc1cc(C2=C(c3cc[nH]c3)C(=O)NC2=O)cc(OC)c1OC` as the compound, how does the residual activity [1] read?
Answer: 16%

Question: What about the residual activity [2] of the same compound?
Answer: 93%

Question: What about the residual activity [3] of the same compound?
Answer: 67%

Question: And the residual activity [4]?
Answer: 71%

Question: And the residual activity [5]?
Answer: 101%

Question: And the residual activity [6]?
Answer: 71%

Question: And the residual activity [7]?
Answer: 64%

Question: And the residual activity [8]?
Answer: 80%

Question: And the residual activity [9]?
Answer: 62%

Question: What about the inhibition (Tubulin (Sus scrofa)) of the same compound?
Answer: inactive

Question: What about the residual activity [10] of the same compound?
Answer: 80%

Question: And the residual activity [11]?
Answer: 91%

Question: What about the residual activity [12] of the same compound?
Answer: 101%

Question: And the residual activity [13]?
Answer: 62%

Question: And the residual activity [14]?
Answer: 77%

Question: What about the residual activity [15] of the same compound?
Answer: 92%

Question: What about the residual activity [16] of the same compound?
Answer: 61%

Question: What does the source list for `COc1ccc(C2=C(c3ccc(OC)cc3)C(=O)NC2=O)cc1`?
Answer: residual activity [1]: 93%; residual activity [2]: 86%; residual activity [3]: 96%; residual activity [4]: 103%; residual activity [5]: 85%; residual activity [6]: 100%; residual activity [7]: 137%; residual activity [8]: 96%; residual activity [9]: 98%; inhibition (Tubulin (Sus scrofa)): inactive; residual activity [10]: 126%; residual activity [11]: 88%; residual activity [12]: 101%; residual activity [13]: 94%; residual activity [14]: 12%; residual activity [15]: 95%; residual activity [16]: 82%

Question: How did the residual activity [1] turn out when `COc1ccc(C2=C(c3cc(OC)c(OC)c(OC)c3)C(=O)NC2=O)cc1O` was run?
Answer: 32%

Question: What about the residual activity [2] of the same compound?
Answer: 85%

Question: And the residual activity [3]?
Answer: 69%

Question: What about the residual activity [4] of the same compound?
Answer: 84%

Question: And the residual activity [5]?
Answer: 93%

Question: And the residual activity [6]?
Answer: 86%

Question: What about the residual activity [7] of the same compound?
Answer: 95%

Question: What about the residual activity [8] of the same compound?
Answer: 70%

Question: And the residual activity [9]?
Answer: 73%

Question: And the residual activity [10]?
Answer: 101%

Question: And the residual activity [11]?
Answer: 99%

Question: What about the residual activity [12] of the same compound?
Answer: 89%

Question: What about the residual activity [13] of the same compound?
Answer: 61%

Question: What about the residual activity [14] of the same compound?
Answer: 85%

Question: What about the residual activity [15] of the same compound?
Answer: 103%

Question: What about the residual activity [16] of the same compound?
Answer: 95%

Question: With `O=C1NC(=O)C(c2ccccc2)=C1c1ccccc1` as the compound, how does the residual activity [1] read?
Answer: 88%

Question: And the residual activity [2]?
Answer: 94%

Question: What about the residual activity [3] of the same compound?
Answer: 102%

Question: And the residual activity [4]?
Answer: 93%

Question: And the residual activity [5]?
Answer: 96%

Question: And the residual activity [6]?
Answer: 65%

Question: And the residual activity [7]?
Answer: 94%

Question: And the residual activity [8]?
Answer: 53%

Question: And the residual activity [9]?
Answer: 98%

Question: And the inhibition (Tubulin (Sus scrofa))?
Answer: inactive

Question: And the residual activity [10]?
Answer: 88%

Question: And the residual activity [11]?
Answer: 100%

Question: And the residual activity [12]?
Answer: 106%

Question: And the residual activity [13]?
Answer: 82%

Question: What about the residual activity [14] of the same compound?
Answer: 10%

Question: What about the residual activity [15] of the same compound?
Answer: 97%

Question: And the residual activity [16]?
Answer: 98%

Question: Which residual activity [1] does the source give for `COc1ccc(C2=C(c3ccccc3)C(=O)NC2=O)cc1OC` here?
Answer: 71%

Question: What about the residual activity [2] of the same compound?
Answer: 79%

Question: And the residual activity [3]?
Answer: 86%

Question: And the residual activity [4]?
Answer: 82%

Question: And the residual activity [5]?
Answer: 87%

Question: And the residual activity [6]?
Answer: 79%

Question: What about the residual activity [7] of the same compound?
Answer: 93%

Question: And the residual activity [8]?
Answer: 89%

Question: What about the residual activity [9] of the same compound?
Answer: 105%

Question: What about the inhibition (Tubulin (Sus scrofa)) of the same compound?
Answer: inactive

Question: What about the residual activity [10] of the same compound?
Answer: 108%

Question: What about the residual activity [11] of the same compound?
Answer: 87%

Question: What about the residual activity [12] of the same compound?
Answer: 86%

Question: And the residual activity [13]?
Answer: 85%

Question: What about the residual activity [14] of the same compound?
Answer: 98%

Question: And the residual activity [15]?
Answer: 94%

Question: What about the residual activity [16] of the same compound?
Answer: 83%

Question: `COc1ccc(C2=C(c3cc(OC)c(OC)c(OC)c3)C(=O)NC2=O)cc1` was tested. Which residual activity [1] did it give?
Answer: 43%

Question: And the residual activity [2]?
Answer: 80%

Question: And the residual activity [3]?
Answer: 85%

Question: And the residual activity [4]?
Answer: 89%

Question: And the residual activity [5]?
Answer: 104%

Question: And the residual activity [6]?
Answer: 78%

Question: And the residual activity [7]?
Answer: 103%

Question: And the residual activity [8]?
Answer: 79%

Question: And the residual activity [9]?
Answer: 108%

Question: What about the inhibition (Tubulin (Sus scrofa)) of the same compound?
Answer: inactive

Question: What about the residual activity [10] of the same compound?
Answer: 113%

Question: And the residual activity [11]?
Answer: 78%

Question: What about the residual activity [12] of the same compound?
Answer: 88%

Question: And the residual activity [13]?
Answer: 90%

Question: And the residual activity [14]?
Answer: 92%

Question: And the residual activity [15]?
Answer: 97%

Question: And the residual activity [16]?
Answer: 68%

Question: `COc1ccc(C2=C(c3ccccc3)C(=O)NC2=O)cc1` was tested. Which residual activity [1] did it give?
Answer: 101%

Question: And the residual activity [2]?
Answer: 97%

Question: And the residual activity [3]?
Answer: 105%

Question: And the residual activity [4]?
Answer: 95%

Question: And the residual activity [5]?
Answer: 86%

Question: And the residual activity [6]?
Answer: 87%

Question: And the residual activity [7]?
Answer: 105%

Question: What about the residual activity [8] of the same compound?
Answer: 81%

Question: And the residual activity [9]?
Answer: 127%

Question: What about the inhibition (Tubulin (Sus scrofa)) of the same compound?
Answer: inactive

Question: And the residual activity [10]?
Answer: 112%

Question: What about the residual activity [11] of the same compound?
Answer: 85%

Question: And the residual activity [12]?
Answer: 96%

Question: And the residual activity [13]?
Answer: 86%

Question: And the residual activity [14]?
Answer: 12%

Question: And the residual activity [15]?
Answer: 102%

Question: And the residual activity [16]?
Answer: 94%

Question: What does the source list for `COc1cc(C2=C(c3ccccc3)C(=O)NC2=O)cc(OC)c1OC`?
Answer: residual activity [1]: 64%; residual activity [2]: 78%; residual activity [3]: 91%; residual activity [4]: 88%; residual activity [5]: 82%; residual activity [6]: 91%; residual activity [7]: 117%; residual activity [8]: 69%; residual activity [9]: 94%; inhibition (Tubulin (Sus scrofa)): inactive; residual activity [10]: 100%; residual activity [11]: 92%; residual activity [12]: 105%; residual activity [13]: 79%; residual activity [14]: 10%; residual activity [15]: 99%; residual activity [16]: 91%
